Common to all, as to assay type: functional
One experiment deals with Candida albicans. In words: Antifungal activity against Candida albicans ATCC Y0109 after 24 hrs by micro-broth dilution method. The settings on record: ATCC Y0109, 24 h. The method, boiled down: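 Micro-broth dilution per NCCLS M27-A2 on the quality-control standard strain ATCC Y0109, included in each assay. Compounds were dissolved in DMSO, serially diluted in growth medium, inoculated and incubated at 35 °C, with growth read at 24 h. MIC80 is the first well showing roughly 80% growth reduction versus the drug-free well.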
A general note: In broth dilution the organism is exposed to a series of concentrations in liquid medium.

A further experiment has as its system Candida parapsilosis. In words: Antifungal activity against Candida parapsilosis ATCC 0306392 by micro-broth dilution method. The settings on record: Lodderomyces parapsilosis. The method, boiled down: (§1)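 Micro-broth dilution per NCCLS M27-A2. The C. parapsilosis strain is the ATCC 0306392 quality-control standard tested in each assay; the C. tropicalis strain is a clinical isolate. Compounds were in DMSO, serially diluted in growth medium, inoculated and incubated at 35 °C. MIC80 is the first well with about 80% growth reduction relative to the drug-free well.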

The test system of the next experiment is Candida tropicalis. In words: Antifungal activity against Candida tropicalis by micro-broth dilution method. The method, boiled down: as §1
The test system of a further experiment is Cryptococcus neoformans. As to the kind of experiment: Antifungal activity against Cryptococcus neoformans ATCC BLS108 after 72 hrs by micro-broth dilution method. The settings on record: ATCC BLS108, 72 h. The method, boiled down: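 NCCLS M27-A2 microdilution on the ATCC BLS108 quality-control strain, tested in every assay. Compounds were taken up in DMSO, serially diluted in growth medium, inoculated and incubated at 35 °C. Growth was scored at 72 h. MIC80 is the first well with about 80% lower growth than the drug-free control well.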

The next experiment deals with Aspergillus fumigatus. As to the kind of experiment: Antifungal activity against Aspergillus fumigatus after 7 days by micro-broth dilution method. The settings on record: 168 h. The method, boiled down:
(§2)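 Broth microdilution following the NCCLS yeast reference method (M27-A2), run on clinical isolates of filamentous fungi. Compounds were dissolved in DMSO, serially diluted in growth medium, inoculated and incubated at 35 °C. Growth was read at 7 days. MIC80 is the first well with about 80% less growth than the drug-free well.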

Another experiment concerns Trichophyton rubrum. In words: Antifungal activity against Trichophyton rubrum after 7 days by micro-broth dilution method. The settings on record: 168 h. The method, boiled down: as §2
Experiment [1] in a line: Antifungal activity against Fonsecaea compacta by micro-broth dilution method. The method, boiled down:
as §2

Another experiment deals with Nannizzia gypsea. In words: Antifungal activity against Microsporum gypseum after 7 days by micro-broth dilution method. The settings on record: 168 h. The method, boiled down: as §2

Molecules are shown by their SMILES. Values after ≈ are worked out from the molar mass of the structure shown. Some results are limits rather than exact numbers.

`O=C(CCl)Nc1ccc(N2CCN(CC(O)(Cn3cncn3)c3ccc(F)cc3F)CC2)cc1` (racemic): the MIC80 (in general, an inhibitory concentration at the 80% level, which refers to growth in some studies and to a panel of isolates in others) in the experiment on Candida albicans came out at 0.0039 µg/mL (≈ 0.00794 µM); with Candida parapsilosis, 0.0156 µg/mL (≈ 0.0318 µM); with Candida tropicalis, 0.0156 µg/mL (≈ 0.0318 µM); with Cryptococcus neoformans, 0.25 µg/mL (≈ 0.509 µM); with Aspergillus fumigatus, 4 µg/mL (≈ 8.15 µM); in the experiment with Trichophyton rubrum, 0.0625 µg/mL (≈ 0.127 µM). Moreover, the MIC80 (in experiment [1]; in the experiment on Nannizzia gypsea) was 0.0625 µg/mL (≈ 0.127 µM) each time.
With `O=C(Nc1ccc(N2CCN(CC(O)(Cn3cncn3)c3ccc(F)cc3F)CC2)cc1)C(F)(F)Cl` (racemic), the MIC80 amounted to 0.00097 µg/mL (≈ 0.00184 µM) in the experiment with Candida albicans; 0.0039 µg/mL (≈ 0.0074 µM) with Candida parapsilosis; 0.0039 µg/mL (≈ 0.0074 µM) in the experiment on Candida tropicalis; 0.0625 µg/mL (≈ 0.119 µM) with Cryptococcus neoformans; 1 µg/mL (≈ 1.9 µM) against Aspergillus fumigatus; 0.0156 µg/mL (≈ 0.0296 µM) with Trichophyton rubrum. Besides, the results for the MIC80 (in experiment [1]; with Nannizzia gypsea) were 0.0625 µg/mL (≈ 0.119 µM) and 0.0039 µg/mL (≈ 0.0074 µM), respectively.
In the case of `O=C(Nc1ccc(N2CCN(CC(O)(Cn3cncn3)c3ccc(F)cc3F)CC2)cc1)C(F)(F)F` (racemic), the MIC80 against Candida albicans turned out to be 0.00097 µg/mL (≈ 0.0019 µM); against Candida parapsilosis, 0.0039 µg/mL (≈ 0.00764 µM); in the experiment with Candida tropicalis, 0.00097 µg/mL (≈ 0.0019 µM); with Cryptococcus neoformans it was 0.0156 µg/mL (≈ 0.0306 µM); against Aspergillus fumigatus, 1 µg/mL (≈ 1.96 µM); in the experiment on Trichophyton rubrum it was 0.0156 µg/mL (≈ 0.0306 µM). The MIC80 in experiment [1] turned out to be 0.0156 µg/mL (≈ 0.0306 µM); against Nannizzia gypsea it was 0.0039 µg/mL (≈ 0.00764 µM).
Take `CCC(=O)Nc1ccc(N2CCN(CC(O)(Cn3cncn3)c3ccc(F)cc3F)CC2)cc1` (racemic): the MIC80 in the experiment on Candida albicans was 0.0156 µg/mL (≈ 0.0332 µM); in the experiment with Candida parapsilosis it was 0.0156 µg/mL (≈ 0.0332 µM); against Candida tropicalis, 0.0156 µg/mL (≈ 0.0332 µM); against Cryptococcus neoformans it was 1 µg/mL (≈ 2.13 µM); against Aspergillus fumigatus it was 4 µg/mL (≈ 8.5 µM); against Trichophyton rubrum it was 0.0625 µg/mL (≈ 0.133 µM). Moreover, the MIC80 (in experiment [1]; in the experiment on Nannizzia gypsea) was 0.25 µg/mL (≈ 0.531 µM) in each case.
Take `CCCC(=O)Nc1ccc(N2CCN(CC(O)(Cn3cncn3)c3ccc(F)cc3F)CC2)cc1` (racemic): the MIC80 with Candida albicans worked out at 0.00097 µg/mL (≈ 0.002 µM); against Candida parapsilosis, 0.0156 µg/mL (≈ 0.0322 µM); against Candida tropicalis it was 0.0625 µg/mL (≈ 0.129 µM); against Cryptococcus neoformans, 0.25 µg/mL (≈ 0.516 µM); against Aspergillus fumigatus, 4 µg/mL (≈ 8.26 µM); with Trichophyton rubrum, 0.0625 µg/mL (≈ 0.129 µM). Moreover, the MIC80 in experiment [1] was 0.25 µg/mL (≈ 0.516 µM); in the experiment on Nannizzia gypsea, 0.0625 µg/mL (≈ 0.129 µM).
On to `CC(C)C(=O)Nc1ccc(N2CCN(CC(O)(Cn3cncn3)c3ccc(F)cc3F)CC2)cc1` (racemic), for which the MIC80 stood at 0.0039 µg/mL (≈ 0.00805 µM) with Candida albicans; 0.0156 µg/mL (≈ 0.0322 µM) against Candida parapsilosis; 0.0156 µg/mL (≈ 0.0322 µM) in the experiment on Candida tropicalis; 1 µg/mL (≈ 2.06 µM) with Cryptococcus neoformans; 4 µg/mL (≈ 8.26 µM) in the experiment with Aspergillus fumigatus; 0.25 µg/mL (≈ 0.516 µM) against Trichophyton rubrum. The MIC80 turned out to be 0.25 µg/mL (≈ 0.516 µM) in experiment [1] and 0.0625 µg/mL (≈ 0.129 µM) with Nannizzia gypsea.
Regarding `CCCCC(=O)Nc1ccc(N2CCN(CC(O)(Cn3cncn3)c3ccc(F)cc3F)CC2)cc1` (racemic), the MIC80 in the experiment on Candida albicans is 0.0156 µg/mL (≈ 0.0313 µM); in the experiment on Candida parapsilosis it was 0.0625 µg/mL (≈ 0.125 µM); in the experiment with Candida tropicalis it was 0.0625 µg/mL (≈ 0.125 µM); with Cryptococcus neoformans, 0.25 µg/mL (≈ 0.501 µM); in the experiment on Aspergillus fumigatus, 1 µg/mL (≈ 2.01 µM); in the experiment with Trichophyton rubrum, 0.0625 µg/mL (≈ 0.125 µM). Also, the MIC80 (in experiment [1]; with Nannizzia gypsea) was 0.25 µg/mL (≈ 0.501 µM) throughout.
With `CCCCCC(=O)Nc1ccc(N2CCN(CC(O)(Cn3cncn3)c3ccc(F)cc3F)CC2)cc1` (racemic), the MIC80 against Candida albicans is 0.0156 µg/mL (≈ 0.0304 µM); with Candida parapsilosis it was 0.25 µg/mL (≈ 0.488 µM); with Candida tropicalis, 0.25 µg/mL (≈ 0.488 µM); in the experiment on Cryptococcus neoformans it was 1 µg/mL (≈ 1.95 µM); against Aspergillus fumigatus it was greater than 64 µg/mL; against Trichophyton rubrum, 0.0625 µg/mL (≈ 0.122 µM). For the same compound, the MIC80 in experiment [1] was determined as 1 µg/mL (≈ 1.95 µM); in the experiment with Nannizzia gypsea, 0.0625 µg/mL (≈ 0.122 µM).
As to `CC(C)(C)C(=O)Nc1ccc(N2CCN(CC(O)(Cn3cncn3)c3ccc(F)cc3F)CC2)cc1` (racemic), the MIC80 amounted to 0.0156 µg/mL (≈ 0.0313 µM) in the experiment with Candida albicans; 0.0156 µg/mL (≈ 0.0313 µM) in the experiment with Candida parapsilosis; 0.0156 µg/mL (≈ 0.0313 µM) in the experiment with Candida tropicalis; 0.25 µg/mL (≈ 0.501 µM) with Cryptococcus neoformans; 16 µg/mL (≈ 32.1 µM) against Aspergillus fumigatus; 0.0039 µg/mL (≈ 0.00782 µM) with Trichophyton rubrum. The MIC80 in experiment [1] turned out to be 1 µg/mL (≈ 2.01 µM); against Nannizzia gypsea it was 0.0156 µg/mL (≈ 0.0313 µM).
As to `CCCCCCC(=O)Nc1ccc(N2CCN(CC(O)(Cn3cncn3)c3ccc(F)cc3F)CC2)cc1` (racemic), the MIC80 in the experiment with Candida albicans was 0.00097 µg/mL (≈ 0.00184 µM); against Candida parapsilosis, 0.0156 µg/mL (≈ 0.0296 µM); against Candida tropicalis it was 0.0156 µg/mL (≈ 0.0296 µM); against Cryptococcus neoformans, 0.0625 µg/mL (≈ 0.119 µM); in the experiment on Aspergillus fumigatus, greater than 64 µg/mL; against Trichophyton rubrum it was 0.0039 µg/mL (≈ 0.00741 µM). In addition, the MIC80 was found to be 0.0625 µg/mL (≈ 0.119 µM) in experiment [1] and 0.0039 µg/mL (≈ 0.00741 µM) in the experiment on Nannizzia gypsea.

(Values after ChEMBL document CHEMBL1799942, “Design, synthesis and antifungal activities of novel 1,2,4-triazole derivatives” (2011).)
